APJ ag: activates the human apelin receptor APJ | P35414 | CHO-K1 APJ PathHunter beta-arrestin, luminescence; 0% DMSO wells, 100% apelin | activation, % at 20 µM | 330,000 tested, 0.11% active | AID 2520;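 active = activation more than six SD over the plate average, tested at 20 µM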;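 also: 0% = DMSO alone and 100% = apelin-13 at 10 nM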
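Incubation: overnight seeding, 90 min compound at 25 °C, 1 h detection; test system: PathHunter CHO-K1 APJ (AGTRL-1) beta-arrestin reporter cells; amount: 1000 cells/well; doses: one dose, 20 µM compound, 1% DMSO; measured by: beta-gal luminescence; measure: agonist-driven arrestin binding to APJ; benchmarks: negative DMSO alone, positive Apelin-13 at 10 nM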
EBI2 antag: blocks human EBI2 receptor beta-arrestin signaling; P32249; EBI2 beta-arrestin recruitment, luminescence, 7a,25-OHC stimulated; inhibition, % at 5 µM; 360,000 tested, 0.81% active; in the data active = inhibition above about 38%;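 also: enzyme fragment complementation signal reports receptor beta-arrestin coupling in cells; 0% = agonist plus DMSO wells and 100% = wells without agonist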
CXCR6 inh: inhibitors of human CXCR6 receptor; O00574; 360,000 tested, 0.36% active; AID 602244; inhibition, % at 20 µM; CHO-K1 PathHunter CXCR6 beta-arrestin, luminescence; in the data active = inhibition above about 34%, passing the limit was not always enough;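 also: antagonist mode with CXCL16 agonist at 10 nM final; 0% = 10 nM CXCL16 with DMSO and 100% = unstimulated wells without agonist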
Target sequence (O00574 whole entry, looked up): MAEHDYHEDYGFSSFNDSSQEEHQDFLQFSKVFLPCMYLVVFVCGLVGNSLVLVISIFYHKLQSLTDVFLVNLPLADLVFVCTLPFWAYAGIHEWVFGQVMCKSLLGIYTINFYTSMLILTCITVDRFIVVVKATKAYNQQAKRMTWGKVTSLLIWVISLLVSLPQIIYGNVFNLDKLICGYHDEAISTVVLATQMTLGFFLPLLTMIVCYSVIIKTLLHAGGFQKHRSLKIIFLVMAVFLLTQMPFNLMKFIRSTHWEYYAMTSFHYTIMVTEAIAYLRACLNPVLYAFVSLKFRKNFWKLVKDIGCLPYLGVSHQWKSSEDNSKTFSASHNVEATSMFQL
APJ antag: blocks the human apelin receptor APJ. P35414. CHO-K1 APJ beta-arrestin complementation, luminescence. inhibition, % at 20 µM. 330,000 tested, 0.32% active. AID 2521;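 active = inhibition above about 40% at 20 µM, limit read from the data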;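 also: cells challenged with 10 nM apelin-13 agonist together with compound; plate controls were apelin-13 plus DMSO wells for no effect and DMSO wells lacking apelin-13 for full effect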
CCR6 antagonist: blocks CCL20-driven beta-arrestin recruitment at human CCR6 | P51684 | inhibition, % at 20 µM | CHO-K1 CCR6 PathHunter beta-arrestin, luminescence, CCL20-stimulated | 340,000 tested, 0.49% active | AID 493098;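 active = compounds whose inhibition of the agonist-driven luminescence signal at 20 µM reaches about 50%, limit read from the data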;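 also: cells stimulated with CCL20 at 14 nM final; plate controls were DMSO with CCL20 for no effect and DMSO without agonist for full effect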
APJ antag conf: APJ receptor antagonism confirmation | shares compounds with APJ antag | APJ beta-arrestin recruitment, luminescence, antagonist mode | inhibition, % at 20 µM | 950 tested, 66% active | AID 2766; in the data active = inhibition above about 50%
Starred values were filed as active, the others as inactive. This is a sample that favours compounds with a hit; in the whole collection about 1.5% have one here.

For Cn1c(-c2c(N)n(CCCc3ccccc3)c3nc4ccccc4nc23)nc2ccccc21 the results were EBI2 antag 27, CXCR6 inh 9 and CCR6 antagonist -2.
For c1ccc(NNC2=NCCS2)cc1 the results were APJ ag -12, EBI2 antag 39, CXCR6 inh 34, APJ antag 46*, CCR6 antagonist 41 and APJ antag conf 43.
CCC1(c2ccccc2)NC(=O)N(CC(=O)NCc2ccc(C)cc2)C1=O (configuration not stated) was read as APJ ag 1, EBI2 antag -3, CXCR6 inh -3, APJ antag 15 and CCR6 antagonist 1.
`c1ccc(-c2nc(N3CCCCCC3)c3ccccc3n2)nc1` gave APJ ag -8, EBI2 antag -4, CXCR6 inh 13, APJ antag 49*, CCR6 antagonist 40 and APJ antag conf 62*.
For COc1cc(/C=C2/SC(=S)N(Cc3ccccc3)C2=O)ccc1O the results were APJ ag -10, EBI2 antag 24, CXCR6 inh 36, APJ antag 47*, CCR6 antagonist 59* and APJ antag conf 103*.
Screening O=C(CCCC(=O)Nc1cccc(Br)c1)N/N=C/c1cc([N+](=O)[O-])ccc1O returned APJ ag -20, EBI2 antag 14, CXCR6 inh 38, APJ antag 49*, CCR6 antagonist 43 and APJ antag conf 71*.
COc1ccc(S(=O)(=O)Cc2ccc(C(=O)NCc3ccccc3OC)o2)cc1 was read as APJ ag 3, EBI2 antag 29, CXCR6 inh 2, APJ antag 45*, CCR6 antagonist 17 and APJ antag conf 4.
For O=C(Nc1nnc(SCc2ccc(F)cc2)s1)c1cnccn1 the results were APJ ag -4, EBI2 antag -7, CXCR6 inh 2, APJ antag 49*, CCR6 antagonist 20 and APJ antag conf 60*.
`ON1C2CCCCC2N(O)C1c1ccccc1C(F)(F)F` (configuration not stated) gave APJ ag -8, EBI2 antag -1, CXCR6 inh 19, APJ antag 48*, CCR6 antagonist 56* and APJ antag conf 29.
Cc1ccc(C(=O)COC(=O)CNC(=O)c2ccc(Br)o2)cc1[N+](=O)[O-] was read as APJ ag -14, EBI2 antag 9, CXCR6 inh 22, APJ antag 48*, CCR6 antagonist 36 and APJ antag conf 66*.
N#Cc1ccccc1OCCCN1CCC(Cc2ccccc2)CC1 was read as APJ ag -2, EBI2 antag 3, CXCR6 inh 5, APJ antag 11 and CCR6 antagonist 12.
For COc1ccc(C(=O)NCCOc2ccccc2Cl)c(OC)c1OC the results were APJ ag -3, EBI2 antag 3, CXCR6 inh -15, APJ antag -6 and CCR6 antagonist 16.
For OCc1ccc(O)c2ncccc12 the results were APJ ag -1, EBI2 antag -4, CXCR6 inh -1, APJ antag -8 and CCR6 antagonist 10.
Screening CC(=O)CSc1ccc(-c2nc3cc(C)c(C)cc3[nH]2)cn1 returned APJ ag -3, EBI2 antag 31, CXCR6 inh -16, APJ antag -4 and CCR6 antagonist -10.
Cc1ccc(NC(=O)CN(Cc2ccco2)Cc2ccccc2O)cc1C was read as APJ ag 0, EBI2 antag 20, CXCR6 inh 8, APJ antag 9 and CCR6 antagonist 18.
`CC(=O)c1ccc(N2CCN(C(=S)NCc3ccco3)CC2)cc1` gave APJ ag -3, EBI2 antag -5, CXCR6 inh 2, APJ antag 45*, CCR6 antagonist -3 and APJ antag conf 3.
For O=C(NCc1cccnc1)c1cc(C2CCCN(C(=O)c3cccs3)C2)on1 (configuration not stated) the results were EBI2 antag -5 and CXCR6 inh -12.
Screening O=C(Sc1cccc2cccnc12)c1ccccc1Br returned APJ ag -5, EBI2 antag 49*, CXCR6 inh 35, APJ antag 52* and APJ antag conf 85*.
`O=C1N/C(=C\c2ccccc2)C(O)=C1C=NCc1ccccc1` gave APJ ag 0, EBI2 antag -1, CXCR6 inh -2, APJ antag 45*, CCR6 antagonist 13 and APJ antag conf 10.
For C=CCOc1ccc2ccccc2c1CNn1cn[nH]c1=S the results were APJ ag 0, EBI2 antag -6, CXCR6 inh -6, APJ antag 0 and CCR6 antagonist -4.
Screening CC1=NN(c2ccc(C)cc2)C(=O)/C1=C/c1ccc(-c2cc([N+](=O)[O-])ccc2O)o1 returned APJ ag -5, EBI2 antag 7, CXCR6 inh 42*, APJ antag 47*, CCR6 antagonist 72* and APJ antag conf 93*.
`Cc1cc(NC(=O)c2ccc(F)cc2F)n(-c2nc3ccccc3[nH]2)n1` gave APJ ag -5, EBI2 antag 0, CXCR6 inh -13, APJ antag 43*, CCR6 antagonist -2 and APJ antag conf 9.
For N=c1c(S(=O)(=O)c2ccc(Cl)cc2)cc2c(=O)n3ccccc3nc2n1C1CCCCC1 the results were APJ ag -6, EBI2 antag 14, CXCR6 inh 8, APJ antag 6 and CCR6 antagonist 2.
Screening O=C(NC(O)C(=O)c1ccccc1)c1cccs1 (configuration not stated) returned APJ ag -11, EBI2 antag -2, CXCR6 inh 21, APJ antag 48*, CCR6 antagonist 41 and APJ antag conf 25.
For CN(C)/C=C1\C(=O)ON=C1c1ccccc1 the results were APJ ag -6, EBI2 antag -11, CXCR6 inh -12, APJ antag 0 and CCR6 antagonist 3.
For CCN(CC)C(=O)c1sc2[nH]c(=S)n(-c3ccccc3)c(=O)c2c1C the results were APJ ag 0, EBI2 antag -2, CXCR6 inh -1, APJ antag 14 and CCR6 antagonist 9.
`N#CC1=C(N)C(C#N)(C#N)C(c2cccnc2)C2CN(C(=O)OCc3ccccc3)CC=C12` (configuration not stated) gave APJ ag -8, EBI2 antag 9, CXCR6 inh 7, APJ antag 50*, CCR6 antagonist 53* and APJ antag conf 27.
`Cc1cccc(NC(=S)N/N=C2/CCCCc3ccccc32)c1` gave APJ ag -7, EBI2 antag 27, CXCR6 inh 5, APJ antag 48*, CCR6 antagonist 32 and APJ antag conf 93*.
COc1cc(O)c2c(c1)COC2=O was read as APJ ag 2, EBI2 antag -4, CXCR6 inh 6, APJ antag 44*, CCR6 antagonist -15 and APJ antag conf 25.
